RGS4 pot – RGS4 potentiators or activators, primary screen, cell-based, HEK293 M3R inducible RGS4, calcium flux | carbachol calcium flux Fluo4; stronger effect = lower value | B-score at 10 µM | hit rate 0.92% among 310,000 | AID 463111, 2010;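 active = B-score of the integrated calcium signal more than 4 SD below the library mean, with starting fluorescence not abnormally high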;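 note: negative B-score means reduced calcium response which marks RGS4 activation or potentiation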
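System – HEK293 FlpIn-TREx cells, stable M3R, doxycycline-inducible RGS4 · Reagent – ECmax carbachol challenge · Times – compound preincubation 20 min at room temperature before agonist · Technique – Fluo4 fluorescence kinetic imaging of calcium · Measure – B score of integrated Fluo4 ratio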
MrgX1 antagonist – antagonists of human MrgX1 receptor, primary screen, HEK293 cells, Fluo-4 calcium flux; hit rate 1.3% among 310,000; BAM8-22 antagonism; stronger effect = lower value; B-score at 10 µM;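 active = calcium-response B-score plate-corrected more than 3 library SD below zero, starting fluorescence within 5 deviations, no agonist response on first addition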;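 note: peak minus trough fluorescence over baseline after final BAM8-22 challenge near maximal dose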
Target sequence (Q96LB2 whole entry, looked up): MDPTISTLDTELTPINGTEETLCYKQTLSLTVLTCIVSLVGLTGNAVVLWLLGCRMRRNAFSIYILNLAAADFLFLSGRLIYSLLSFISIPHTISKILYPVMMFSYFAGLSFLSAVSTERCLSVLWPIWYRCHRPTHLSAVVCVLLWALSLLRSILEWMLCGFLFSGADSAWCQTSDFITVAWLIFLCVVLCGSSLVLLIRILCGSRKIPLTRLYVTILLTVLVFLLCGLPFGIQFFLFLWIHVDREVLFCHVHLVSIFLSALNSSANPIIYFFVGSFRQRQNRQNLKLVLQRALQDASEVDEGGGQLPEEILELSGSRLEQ
MrgX1 PAM – positive allosteric modulators of MrgX1, primary screen, HEK293 cells, Fluo-4 calcium flux; Mas-related G-protein coupled receptor member X1 (Homo sapiens), Q96LB2; FDSS; stronger effect = higher value; B-score at 10 µM; hit rate 0.63% among 310,000;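 active = plate-corrected calcium response at least 3 library SD above typical, normal starting fluorescence, not activating the receptor alone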;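 note: compound read alongside a low EC10 to EC30 dose of BAM8-22 agonist; peak minus trough fluorescence over baseline measured at the second addition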
RGS4 block – RGS4 inhibitors, primary screen, cell-based, HEK293 M3R inducible RGS4, calcium flux; Regulator of G-protein signaling 4 (Homo sapiens), P49798; B-score at 10 µM; Fluo-4 calcium flux; stronger effect = higher value; triggered by carbachol at its EC20; AID 463165, 2010; hit rate 0.45% among 310,000;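 active = B-score, a plate-corrected calcium signal, over three deviations above library mean, with baseline fluorescence within five deviations of library mean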;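 note: RGS4 expression induced by doxycycline in cells with stable M3 receptor; B-score is computed from the integrated fluorescence ratio over baseline after carbachol; higher B-score means a larger calcium signal and so more RGS4 inhibition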
Target sequence (P49798 whole entry, looked up): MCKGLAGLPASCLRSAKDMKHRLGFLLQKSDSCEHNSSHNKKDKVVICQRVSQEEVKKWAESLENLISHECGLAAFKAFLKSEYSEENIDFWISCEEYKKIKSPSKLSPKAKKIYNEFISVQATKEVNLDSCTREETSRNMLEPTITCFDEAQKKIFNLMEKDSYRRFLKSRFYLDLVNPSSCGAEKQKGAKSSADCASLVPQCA
MrgX1 agonist – agonists of human MrgX1 receptor, primary screen, HEK293 cells, Fluo-4 calcium flux. Mas-related G-protein coupled receptor member X1 (Homo sapiens), Q96LB2. Fluo-4 calcium fluorescence, agonist mode; stronger effect = higher value. B-score at 10 µM. hit rate 0.44% among 310,000;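 active = calcium response B-score plate-corrected fluorescence ratio at least 3 library SD, with starting fluorescence B-score inside 5 SD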
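times = overnight plating, then 30 min 37 °C plus 30 min room-temperature dye loading | assay system = stable human MrgX1 HEK293 cell line | input = fifteen thousand cells per well | signal = kinetic calcium dye fluorescence, Fluo-4 NW | dosing = compound delivered in addition one of three | read-out = B-scored fluorescence response ratio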
MrgX1 allo conf – MrgX1 positive allosteric modulators, duplicate retest, confirmation, HEK293 cells, Fluo-4 calcium flux | shares compounds with MrgX1 PAM | hit rate 13% among 1,200 | AID 602413, 2012 | Fluo-4 calcium fluorescence, FDSS | activation (ratio percentage), % at 10 µM;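 active = ratio at least 3 SD above the weak peptide control, stable starting fluorescence, no direct agonism earlier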;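 note: compound followed by low BAM8-22 agonist challenge near EC20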
HEK293 Ca flux – nonspecific calcium signal in parental HEK293, confirmation, counter-screen for MrgX1 antagonist project, parental HEK293 cells, Fluo-4 calcium flux | Fluo-4 calcium fluorescence, FDSS | fluorescence ratio F(max-min)/F0 at 10 µM | shares compounds with MrgX1 antagonist | hit rate 2% among 4,000;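 active = duplicate-averaged calcium fluorescence ratio at least three times the standard deviation of buffer wells, a nonspecific response in parental cells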
HEK293 Ca counter – calcium response in parental HEK293 cells, primary screen, counter-screen for MrgX1 allosteric activator project, cell-based, Fluo-4 calcium flux, duplicate; shares compounds with MrgX1 antagonist; Fluo-4 fluorescence ratio; stronger effect = higher value; fluorescence ratio F(max-min)/F0 at 10 µM; hit rate 0.4% among 4,000; AID 624114, 2012;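 active = calcium fluorescence ratio, averaged over duplicates, at least 3 SD of the buffer-well ratio, meaning a nonspecific response in receptor-free cells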;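 note: untransfected parental HEK293 lacking MrgX1 used as counterscreen for MrgX1 allosteric activators; fluorescence change taken during the second addition on a kinetic imager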
HEK293 Ca cntr2 – calcium response in parental HEK293 cells, primary screen, counter-screen for MrgX1 agonist project, cell-based, Fluo-4 calcium flux, duplicate, agonist mode; shares compounds with MrgX1 antagonist; Fluo-4 calcium fluorescence (FDSS); stronger effect = higher value; fluorescence ratio F(max-min)/F0 at 10 µM; hit rate 8.7% among 4,000; AID 624115, 2012;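 active = calcium fluorescence ratio at least three times the spread of buffer wells, meaning a non-specific response in parental cells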
* marks the source's active call; other numbers are inactive results; i = inactive; nt = no result shown. Only some compounds are listed: those with a hit (about 3.5% of all), similar ones and a draw of the others.

SMILES	RGS4 pot	MrgX1 antagonist	MrgX1 PAM	RGS4 block	MrgX1 agonist	MrgX1 allo conf	HEK293 Ca flux	HEK293 Ca counter	HEK293 Ca cntr2
c1ccc2nc(-c3nccs3)ccc2c1	i	i	6.5*	i	i	i	i	i	i
S=c1[nH]nc([C@@H]2C[C@H]2c2ccccc2)n1-c1ccccc1Cl	i	i	7.7*	i	i	i	i	i	i
COCCN(C(=S)Nc1cc(C)cc(C)c1)C(C)c1ccco1 (stereo unspecified)	i	i	8.2*	i	i	i	i	i	i
CC1(C)c2ccccc2N(CC(N)=O)C12C=Cc1ccccc1O2 (stereo unspecified)	i	i	6.8*	i	i	i	i	i	i
CN1CCCN(c2ncnc3scc(-c4ccc(F)cc4)c23)CC1	i	i	i	i	i	nt	nt	nt	nt
CN(C)C(=O)COc1ncnc2scc(-c3ccc(F)cc3)c12	i	i	8.2*	i	i	35%*	i	i	i
COc1ccc(CCNC(=O)CCc2ccccc2)cc1OC	i	i	7.5*	i	i	i	i	i	i
CC(=O)N1CCSc2ccc(S(=O)(=O)NCCc3ccc(C)cc3)cc21	i	i	6.9*	i	i	i	i	i	i
COC(=O)[C@@H]1C[C@H]1[C@@H](NC(=O)c1cc(C)on1)c1ccccc1	i	i	i	i	i	nt	nt	nt	nt
O=C(CN1C(=O)C2C3CC(C(Br)C3Br)C2C1=O)N1CCN(Cc2ccccc2)CC1 (stereo unspecified)	i	i	7.7*	i	i	i	i	i	i
COc1ccc2c(C)cc(SCC(=O)N(C)C3CCS(=O)(=O)C3)nc2c1 (stereo unspecified)	i	i	10*	i	i	i	i	i	i
O=S(=O)(Nc1ncn[nH]1)c1ccc2ccccc2c1	i	i	i	i	i	nt	nt	nt	nt
COc1ccccc1NS(=O)(=O)c1ccc(C)c(C(N)=O)c1	i	i	i	i	i	nt	nt	nt	nt
Cc1ccc2c(c1)C(=O)C(=O)N2CC(=O)Nc1ccccc1NC(=O)c1ccccn1	i	i	15*	i	i	i	i	i	i
O=c1[nH]c(Nc2ccccc2Cl)cc2ccccc12	i	i	8*	i	i	i	i	i	i
CC(C)c1ccc2c(c1)[C@H]1OCC[C@H]1[C@@H](c1cccs1)N2	i	i	8.3*	i	i	3.3%*	i	i	i
CS(=O)(=O)N(CC(=O)N1CCCCCC1)c1cccc(F)c1	i	i	i	i	i	nt	nt	nt	nt
Nn1c(SCC(=O)Nc2cccc(S(N)(=O)=O)c2)nnc1C1CC1	i	i	7.8*	i	i	i	i	i	i
CCOc1ccc(N(CC(=O)N2CCc3ccccc32)S(=O)(=O)c2c(C)noc2C)cc1	i	i	i	i	i	nt	nt	nt	nt
Cc1c(C(=O)c2ccccc2)oc2ccc3ccccc3c12	i	i	13*	i	i	i	i	48*	i
O=C(C1CCCO1)N1CCN(S(=O)(=O)c2ccc(Cl)cc2)CC1 (stereo unspecified)	i	i	15*	i	i	i	i	i	i
O=c1oc2ccccc2cc1-c1cn2cccnc2n1	i	i	i	i	i	nt	nt	nt	nt
CS(=O)(=O)C1=NSC2=NC(=O)/C(=C\c3ccc(OS(=O)(=O)c4ccccc4)cc3)C(=N)N21	i	i	30*	i	i	25%*	i	i	i
COc1ccc(/C=C/C(=O)C2(O)CCCCC2)cc1OC	i	i	i	i	i	nt	nt	nt	nt
CCc1cccc(CC)c1NC(=S)Nc1cccc(Cl)c1Cl	i	i	25*	i	i	i	i	i	i
SMILES	RGS4 pot	MrgX1 antagonist	MrgX1 PAM	RGS4 block	MrgX1 agonist	MrgX1 allo conf	HEK293 Ca flux	HEK293 Ca counter	HEK293 Ca cntr2
COCC(C)(C)COS(N)(=O)=O	i	i	i	i	i	nt	nt	nt	nt
COc1ccccc1NC(=O)CCCCCN1C(=O)c2cccc([N+](=O)[O-])c2C1=O	i	i	i	i	i	nt	nt	nt	nt
COc1ccc(-c2noc(CNC(=O)CCCN3C(=O)[C@H]4CC=CC[C@H]4C3=O)n2)cc1	i	i	i	i	i	nt	nt	nt	nt
NC(=S)N=Nc1c(O)[nH]c2c(Br)cc(Br)cc12	i	i	i	i	i	nt	nt	nt	nt
NNc1ccc(Cl)nn1	i	i	i	i	i	nt	nt	nt	nt
CC(C)CC(=O)NC1(C(F)(F)F)C(=O)Nc2c1c(=O)[nH]c(=O)n2Cc1ccco1 (stereo unspecified)	i	i	i	i	i	nt	nt	nt	nt
O=C(Nc1ccccc1F)Nc1ccccc1F	i	i	7.2*	i	i	i	i	i	i
CCOC(=O)CSc1nc2cc3c(cc2cc1C#N)OCO3	nt	i	i	nt	i	nt	nt	nt	nt
O=S(=O)(NC(=S)NC1CCCCC1)c1ccc(Br)cc1	i	i	28*	i	i	25%*	i	i	i
COc1ccccc1-c1nc2ccccc2nc1-c1ccccc1	i	i	9*	i	i	i	i	51*	i

Source: PubChem BioAssay (Johns Hopkins Ion Channel Center)
